The text below walks through data of the M2OR odorant receptor database.

Substitutions are numbered along the chain they refer to.

Settings in all cases: stereoisomer not certain
One test has as its system T1, A0A140T8K4.
T1 sequence (whole entry): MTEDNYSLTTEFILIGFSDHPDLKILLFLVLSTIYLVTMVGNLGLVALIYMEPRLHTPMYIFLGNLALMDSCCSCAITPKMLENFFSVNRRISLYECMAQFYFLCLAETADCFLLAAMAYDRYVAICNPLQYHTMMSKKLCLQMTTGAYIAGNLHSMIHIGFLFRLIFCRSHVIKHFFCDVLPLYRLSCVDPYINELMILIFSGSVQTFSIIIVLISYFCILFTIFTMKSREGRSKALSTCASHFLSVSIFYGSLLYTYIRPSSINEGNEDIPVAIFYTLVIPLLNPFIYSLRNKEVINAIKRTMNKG
The method in brief: (§1)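 Assay methods differ from source to source, frequently being transient luciferase assays in mammalian cell lines. For each receptor–molecule pair, the label responsive (active) applies when the original authors judged the measured signal statistically different from baseline, and non-responsive (inactive) applies otherwise.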

For the next test, the system named is T2, A0A2J8MY22.
T2 sequence (whole entry): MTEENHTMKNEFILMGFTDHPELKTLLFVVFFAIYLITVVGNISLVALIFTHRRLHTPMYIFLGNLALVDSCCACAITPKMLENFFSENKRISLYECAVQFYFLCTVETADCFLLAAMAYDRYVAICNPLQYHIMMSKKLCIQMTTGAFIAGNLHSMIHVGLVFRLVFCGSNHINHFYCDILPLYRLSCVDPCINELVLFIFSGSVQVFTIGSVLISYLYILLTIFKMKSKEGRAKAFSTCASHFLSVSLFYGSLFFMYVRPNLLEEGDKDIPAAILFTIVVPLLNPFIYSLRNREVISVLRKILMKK
A digest of the protocol: as §1

In a further test the test system is T3, A0A2R8ZIW4.
T3 sequence (whole entry): T2 sequence (whole entry) with V39I, I280V
A digest of the protocol: as §1

The subject of a further test is T4, A0A3Q7SVK8.
T4 sequence (whole entry): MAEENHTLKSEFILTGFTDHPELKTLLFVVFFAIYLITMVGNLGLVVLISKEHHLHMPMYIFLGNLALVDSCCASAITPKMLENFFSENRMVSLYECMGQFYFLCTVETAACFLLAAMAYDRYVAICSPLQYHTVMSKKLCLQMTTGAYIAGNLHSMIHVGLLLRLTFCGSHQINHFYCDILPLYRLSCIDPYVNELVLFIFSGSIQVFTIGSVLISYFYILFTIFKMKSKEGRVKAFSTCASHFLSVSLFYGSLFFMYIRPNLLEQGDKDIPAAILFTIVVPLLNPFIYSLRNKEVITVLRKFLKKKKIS
The method in brief:
as §1

A further test has as its system T5, A0A6P3DZI2.
T5 sequence (whole entry): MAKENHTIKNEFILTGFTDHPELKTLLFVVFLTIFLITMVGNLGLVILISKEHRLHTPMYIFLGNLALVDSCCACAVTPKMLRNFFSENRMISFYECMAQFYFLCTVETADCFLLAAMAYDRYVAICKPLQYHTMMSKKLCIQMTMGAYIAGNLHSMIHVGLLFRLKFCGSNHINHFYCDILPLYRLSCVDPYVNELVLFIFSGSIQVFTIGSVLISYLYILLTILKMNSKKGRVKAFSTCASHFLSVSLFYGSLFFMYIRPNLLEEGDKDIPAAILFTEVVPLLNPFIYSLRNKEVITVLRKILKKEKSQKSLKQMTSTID
The method in brief: as §1

For the next test, the system named is T6, A0A6P6H1F7.
T6 sequence (whole entry): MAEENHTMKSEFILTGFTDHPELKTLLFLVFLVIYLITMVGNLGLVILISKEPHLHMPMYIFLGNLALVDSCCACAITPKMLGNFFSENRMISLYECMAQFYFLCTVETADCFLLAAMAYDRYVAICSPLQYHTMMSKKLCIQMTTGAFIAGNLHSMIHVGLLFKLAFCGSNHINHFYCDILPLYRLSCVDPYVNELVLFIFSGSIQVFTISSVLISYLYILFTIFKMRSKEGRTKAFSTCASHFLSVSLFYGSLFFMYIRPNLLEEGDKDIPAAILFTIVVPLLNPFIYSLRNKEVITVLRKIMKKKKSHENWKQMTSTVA
The method in brief:
as §1

A further test has as its system T7, O10A2 H43R H207R K258T.
T7 sequence (whole entry): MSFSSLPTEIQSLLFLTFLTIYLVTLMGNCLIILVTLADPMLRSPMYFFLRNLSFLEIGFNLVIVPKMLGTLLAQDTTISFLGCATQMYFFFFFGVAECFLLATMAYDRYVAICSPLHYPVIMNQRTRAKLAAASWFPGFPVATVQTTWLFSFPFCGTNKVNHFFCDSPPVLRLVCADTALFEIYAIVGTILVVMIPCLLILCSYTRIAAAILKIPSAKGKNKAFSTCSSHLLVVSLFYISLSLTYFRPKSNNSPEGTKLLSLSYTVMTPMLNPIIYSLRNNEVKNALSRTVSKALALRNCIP
The method in brief:
as §1

The subject of another test is T8, O10A3 C8G.
T8 sequence (whole entry): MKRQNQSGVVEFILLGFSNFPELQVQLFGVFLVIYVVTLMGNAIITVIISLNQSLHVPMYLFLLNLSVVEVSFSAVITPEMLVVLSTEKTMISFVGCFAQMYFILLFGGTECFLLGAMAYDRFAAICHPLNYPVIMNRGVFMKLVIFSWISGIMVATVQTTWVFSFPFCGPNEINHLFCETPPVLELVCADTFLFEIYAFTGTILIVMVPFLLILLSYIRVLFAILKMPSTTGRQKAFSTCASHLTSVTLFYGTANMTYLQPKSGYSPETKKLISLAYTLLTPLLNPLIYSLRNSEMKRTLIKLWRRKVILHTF
A digest of the protocol:
as §1

The next test relates to T9, O10A6.
T9 sequence (whole entry): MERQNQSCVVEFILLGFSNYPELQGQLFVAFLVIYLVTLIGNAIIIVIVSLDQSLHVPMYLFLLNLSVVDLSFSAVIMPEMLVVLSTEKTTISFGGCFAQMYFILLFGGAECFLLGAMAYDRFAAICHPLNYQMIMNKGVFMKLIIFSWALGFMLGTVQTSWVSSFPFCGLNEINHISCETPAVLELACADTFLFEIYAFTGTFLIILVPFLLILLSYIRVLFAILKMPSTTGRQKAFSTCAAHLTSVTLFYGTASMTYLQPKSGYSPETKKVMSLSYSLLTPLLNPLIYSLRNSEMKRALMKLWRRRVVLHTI
A digest of the protocol:
as §1

Another test relates to T10, O10AD G65C.
T10 sequence (whole entry): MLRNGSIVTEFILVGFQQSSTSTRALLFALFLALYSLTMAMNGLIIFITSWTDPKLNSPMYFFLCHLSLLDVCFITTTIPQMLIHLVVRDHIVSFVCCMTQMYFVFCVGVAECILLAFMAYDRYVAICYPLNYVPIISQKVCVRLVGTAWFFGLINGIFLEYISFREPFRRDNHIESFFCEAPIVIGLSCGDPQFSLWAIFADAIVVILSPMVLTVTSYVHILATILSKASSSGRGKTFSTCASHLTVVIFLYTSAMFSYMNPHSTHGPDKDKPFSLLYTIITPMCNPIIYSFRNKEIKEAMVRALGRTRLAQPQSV
The method in brief:
as §1

The subject of the next test is T11, O10D3 V134A R197K.
T11 sequence (whole entry): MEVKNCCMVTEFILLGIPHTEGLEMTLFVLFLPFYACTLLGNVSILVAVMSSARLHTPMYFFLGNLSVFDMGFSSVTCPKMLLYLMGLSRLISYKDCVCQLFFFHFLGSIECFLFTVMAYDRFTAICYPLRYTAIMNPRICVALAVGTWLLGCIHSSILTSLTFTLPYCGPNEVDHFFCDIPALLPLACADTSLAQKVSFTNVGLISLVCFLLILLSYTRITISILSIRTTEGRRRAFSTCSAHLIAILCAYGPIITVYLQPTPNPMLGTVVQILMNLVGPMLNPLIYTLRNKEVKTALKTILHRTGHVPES
A digest of the protocol:
as §1

Another test deals with T12, O10G4 L24P V195E.
T12 sequence (whole entry): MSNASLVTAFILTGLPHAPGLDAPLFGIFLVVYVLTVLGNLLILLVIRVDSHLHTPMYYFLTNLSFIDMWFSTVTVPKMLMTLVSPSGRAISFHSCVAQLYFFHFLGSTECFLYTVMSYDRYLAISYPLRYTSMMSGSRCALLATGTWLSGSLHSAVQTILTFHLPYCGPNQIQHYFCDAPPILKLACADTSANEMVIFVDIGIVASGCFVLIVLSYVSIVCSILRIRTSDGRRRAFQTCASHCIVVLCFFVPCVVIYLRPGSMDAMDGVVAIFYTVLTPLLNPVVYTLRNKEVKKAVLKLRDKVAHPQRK
The method in brief: as §1

The test system of another test is T13, O10G7 A18V P19Q G20A.
T13 sequence (whole entry): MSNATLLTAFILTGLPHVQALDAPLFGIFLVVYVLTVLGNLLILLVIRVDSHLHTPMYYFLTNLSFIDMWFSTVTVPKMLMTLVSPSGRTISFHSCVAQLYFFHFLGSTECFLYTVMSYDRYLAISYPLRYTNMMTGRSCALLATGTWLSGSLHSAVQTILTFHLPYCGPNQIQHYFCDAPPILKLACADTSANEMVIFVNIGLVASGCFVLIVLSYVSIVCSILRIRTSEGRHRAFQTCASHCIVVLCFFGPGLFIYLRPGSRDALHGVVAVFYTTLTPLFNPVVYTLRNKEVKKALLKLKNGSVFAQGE
A digest of the protocol:
as §1

A further test has as its system T14, O10G7 I28V.
T14 sequence (whole entry): T13 sequence (whole entry) with V18A, Q19P, A20G, I28V
A digest of the protocol: as §1

The test system of another test is T15, A0A1L1SVG7.
T15 sequence (whole entry): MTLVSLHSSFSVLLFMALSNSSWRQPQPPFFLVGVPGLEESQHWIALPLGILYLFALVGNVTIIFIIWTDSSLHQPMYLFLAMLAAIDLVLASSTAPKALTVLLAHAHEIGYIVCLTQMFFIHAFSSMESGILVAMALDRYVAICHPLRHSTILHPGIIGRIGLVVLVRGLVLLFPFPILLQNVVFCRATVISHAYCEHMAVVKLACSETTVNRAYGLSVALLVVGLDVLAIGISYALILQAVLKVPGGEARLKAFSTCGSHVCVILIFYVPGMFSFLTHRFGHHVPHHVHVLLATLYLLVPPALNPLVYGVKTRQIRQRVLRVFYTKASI
A digest of the protocol:
as §1

In a further test the test system is T16, A0A140T8K0.
T16 sequence (whole entry): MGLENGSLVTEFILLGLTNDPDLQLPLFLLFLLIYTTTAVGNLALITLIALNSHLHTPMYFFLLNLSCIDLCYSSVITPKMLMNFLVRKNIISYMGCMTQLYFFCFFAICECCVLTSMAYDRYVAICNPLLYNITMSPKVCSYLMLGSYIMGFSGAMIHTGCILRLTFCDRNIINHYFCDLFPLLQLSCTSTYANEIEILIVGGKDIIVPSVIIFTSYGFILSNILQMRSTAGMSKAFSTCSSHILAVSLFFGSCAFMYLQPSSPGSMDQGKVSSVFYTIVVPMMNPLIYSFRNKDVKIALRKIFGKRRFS
The method in brief: as §1

For the compound `Cc1nccnc1C`, the “odorant receptor agonist call” value in the test on A0A140T8K4 and in the test with A0A6P3DZI2 was “inactive” in each case. Moreover, the “odorant receptor agonist call” value in the test on A0A2J8MY22, in the test on A0A2R8ZIW4, with A0A3Q7SVK8 and in the test with A0A6P6H1F7 was “active” in each case.
`CCc1nccnc1C`: the “odorant receptor agonist call” value in the test with A0A140T8K4 and with A0A6P3DZI2 was “inactive” each time. For the same compound, the “odorant receptor agonist call” value with A0A2J8MY22, in the test with A0A2R8ZIW4, in the test on A0A3Q7SVK8 and with A0A6P6H1F7 was “active” throughout.
As to `CCC1OC(=O)C(O)=C1C` (configuration not stated), the “odorant receptor agonist call” value with O10A2 H43R H207R K258T, in the test on O10A3 C8G, with O10A6, with O10AD G65C, in the test on O10D3 V134A R197K and in the test with O10G4 L24P V195E was “inactive” in each case. For the same compound, the “odorant receptor agonist call” value with O10G7 A18V P19Q G20A and in the test with O10G7 I28V was “inactive” each time.
As to `COC1=C(C)OC(C)C1=O` (configuration not stated), the “odorant receptor agonist call” value in the test on A0A140T8K4, in the test on A0A2R8ZIW4, in the test on A0A3Q7SVK8, in the test on A0A6P3DZI2 and in the test with A0A6P6H1F7 was “inactive” throughout. Further, the “odorant receptor agonist call” value in the test with A0A2J8MY22 is “active”.
Turning to `CCC(C(=O)O)c1ccccc1` (configuration not stated), the “odorant receptor agonist call” value in the test on A0A140T8K4 and with A0A1L1SVG7 was “inactive” in each case.
For the compound `CCCCOC(=O)C(C)OC(=O)CCC` (configuration not stated), the “odorant receptor agonist call” value with A0A140T8K4 and in the test with A0A1L1SVG7 was “inactive” throughout.
In the case of `COc1nccnc1C(C)C`, the “odorant receptor agonist call” value in the test on A0A140T8K0, with A0A140T8K4 and in the test on A0A6P3DZI2 was “inactive” each time. Besides, the “odorant receptor agonist call” value with A0A2J8MY22, with A0A2R8ZIW4, in the test on A0A3Q7SVK8 and in the test with A0A6P6H1F7 was “active” in each case.
For the compound `Cc1cnc(C)cn1`, the “odorant receptor agonist call” value in the test with A0A140T8K4 and in the test with A0A6P3DZI2 was “inactive” each time. Besides, the “odorant receptor agonist call” value in the test with A0A2J8MY22, with A0A2R8ZIW4, in the test on A0A3Q7SVK8 and in the test with A0A6P6H1F7 was “active” each time.
As to `CCCCC=CCCCCC=O`, in the test on O10A6, the “odorant receptor agonist call” value was “active”.
Consider `Cc1cncc(C)n1`, for which the “odorant receptor agonist call” value with A0A140T8K4 is “inactive”. Besides, the “odorant receptor agonist call” value in the test on A0A2J8MY22, in the test with A0A2R8ZIW4, in the test with A0A3Q7SVK8, with A0A6P3DZI2 and in the test on A0A6P6H1F7 was “active” each time.
With `CCCCCO`, the “odorant receptor agonist call” value with A0A140T8K4 and in the test on A0A1L1SVG7 was “inactive” in each case.
